Screens (PubChem BioAssay)
An excerpt weighted towards active compounds, which were near 2.6% of everything screened.
ABCB6 inh MLPCN: inhibitors of human ABC transporter ABCB6. Q9NP58. K562-ABCB6 porphyrin accumulation, flow cytometry, 1 h; active compounds read low. fluorescence ratio to DMSO, % at 10 µM. actives 0.19% (n = 360,000);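 active = fluorescence ratio to DMSO below 75%, the collection mean minus 3 SD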;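 note: signal is porphyrin accumulated inside mitochondria; lower ratio means ABCB6 inhibition with less porphyrin fluorescence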
Target sequence (Q9NP58 whole entry, looked up): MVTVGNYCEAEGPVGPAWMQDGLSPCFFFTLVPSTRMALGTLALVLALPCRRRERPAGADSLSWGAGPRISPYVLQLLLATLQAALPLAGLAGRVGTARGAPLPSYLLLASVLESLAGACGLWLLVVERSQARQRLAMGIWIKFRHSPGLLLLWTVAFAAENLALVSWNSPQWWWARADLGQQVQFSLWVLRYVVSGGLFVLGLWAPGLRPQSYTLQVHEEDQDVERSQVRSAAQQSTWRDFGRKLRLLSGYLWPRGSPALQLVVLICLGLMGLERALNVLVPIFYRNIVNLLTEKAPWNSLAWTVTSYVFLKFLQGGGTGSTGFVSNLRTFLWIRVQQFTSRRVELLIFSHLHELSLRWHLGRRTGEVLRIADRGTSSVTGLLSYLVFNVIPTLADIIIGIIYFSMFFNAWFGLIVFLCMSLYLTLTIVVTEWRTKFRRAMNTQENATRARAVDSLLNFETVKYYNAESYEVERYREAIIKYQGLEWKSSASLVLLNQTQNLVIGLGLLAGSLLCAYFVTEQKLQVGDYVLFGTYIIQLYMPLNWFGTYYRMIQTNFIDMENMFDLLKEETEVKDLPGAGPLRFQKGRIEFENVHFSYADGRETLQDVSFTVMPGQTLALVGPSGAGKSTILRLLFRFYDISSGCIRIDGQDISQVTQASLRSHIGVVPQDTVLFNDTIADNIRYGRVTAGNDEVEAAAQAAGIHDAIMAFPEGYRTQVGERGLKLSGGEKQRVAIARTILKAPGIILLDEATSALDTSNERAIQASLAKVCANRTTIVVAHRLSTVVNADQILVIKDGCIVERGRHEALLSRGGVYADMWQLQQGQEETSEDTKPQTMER
Exocytosis inh: blocks lytic granule exocytosis; inhibition, % at 10 µM; actives 0.66% (n = 360,000); TALL-104 LAMP-1 surface exposure, flow cytometry; cells stimulated with thapsigargin and PMA;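 active = inhibition above about 55%, limit read from the data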
MC4R barr agon: human MC4R agonism via beta-arrestin; AID 540308; actives 0.98% (n = 360,000); P32245; U2OS MC4R beta-arrestin complementation, luminescence; percent of melanotan II response, DMSO zero; activation, % at 8.9 µM;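 active = activation above a per-plate cutoff, the mean activation of sample wells on that plate plus 3 SD, cut at about 8% in these data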
hiPSC survival: hiPSC single-cell survival enhancement | ATPlite luminescence; 100% = ROCK inhibitor wells, 0% = DMSO | actives 0.044% (n = 360,000) | survival enhancement, % at 20 µM | AID 602274; in the data active = survival enhancement above about 18%;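 note: cells exposed to compounds for 16 hours before the ATP read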
MC4R antag cAMP: blocks human MC4R cAMP signaling; P32245; MC4R-expressing cells, MTII-stimulated cAMP, LANCE TR-FRET; inhibition, % at 6.5 µM; actives 0.48% (n = 360,000);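 active = inhibition above its plate's cutoff, the mean of tested wells on that plate plus 3 SD, cut at about 29% in these data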
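system = U2OS cells with stable human MC4R expression | also added = Melanotan II challenge after compound preincubation | dosing = one concentration, 6.5 µM nominal | incubation = compound 30 min, challenge 1 h, detection 1 h | measured by = TR-FRET with Eu-cAMP and labeled anti-cAMP, 671 nm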
TbMetRS inhib: blocks T. brucei methionyl-tRNA synthetase activity; AID 624268; inhibition, % at 11.9 µM; actives 0.4% (n = 360,000); purified T. brucei MetRS, ATP depletion, Kinase-Glo luminescence;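 active = inhibition above a per-plate cutoff of the control wells' mean inhibition plus 3 SD, cut at about 5.5% in these data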
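Material: parasite MetRS enzyme / Replication: singlicate, one well per compound / Signal: luminescence of leftover ATP / Schedule: 2 h aminoacylation at 25 °C after 15 min preincubation / Medium: HEPES-MgCl2-KCl buffer plus DTT, spermine, BSA, pyrophosphatase / Doses: 11.9 µM single point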
Exocytosis CP01: lytic granule exocytosis inhibition; shares compounds with Exocytosis inh; TALL-104 cells, LAMP-1 externalization, flow cytometry; stimulated with PMA plus thapsigargin; inhibition, % at 10 µM; actives 11% (n = 1,500); AID 651954; in the data active = inhibition above about 60%
Large screens that a line does not name were inactive (follow-up assays come after a bar, where shown).

CC(=O)c1c(CSc2ccccc2)oc2ccc(O)c(CN(C)C)c12	Exocytosis inh 66 | Exocytosis CP01 inactive
COc1ccc(COc2ccc3c(C)cc(=O)oc3c2)cc1	Exocytosis inh 75 | Exocytosis CP01 inactive
COCCOC1CCN(C(=O)C2CCC(=O)N(CCc3ccccc3)C2)CC1 (centres undefined)	none
C=CC[C@H](CC(=O)N(CCO)Cc1ccccc1)C(=O)N[C@H](COC(=O)[C@@H](CC=C)Cc1ccc(F)cc1)Cc1c[nH]c2ccccc12	none
OCCN1CCN(CC(O)COc2ccc(C34CC5CC(CC(C5)C3)C4)cc2)CC1 (centres undefined)	Exocytosis inh 72 | Exocytosis CP01 79
Cc1[nH]c2ccc(C(=O)N3CCN(c4ccccc4Cl)CC3)cc2c1C	none
COc1ccc(NC(=O)N2CCCc3cc(C)ccc32)c(OC)c1	none
Cc1ccc(C(=O)Nc2ccc(NC(=O)c3cccs3)cc2)cc1[N+](=O)[O-]	none
O=C(Nc1cccc(O)c1)c1cccc(S(=O)(=O)N2CCCCCC2)c1	Exocytosis inh 59 | Exocytosis CP01 inactive
COCCNC(=S)N(CCc1c(C)[nH]c2ccc(F)cc12)Cc1ccc(C)cc1	Exocytosis inh 77 | Exocytosis CP01 inactive
O=C(CSc1n[nH]c(C2CCCC2)n1)NC1CCCC1	none
Cn1c(N)c(C(=O)CSc2nc(C3CC3)n(-c3ccccc3)n2)c(=O)[nH]c1=O	none
COc1ccccc1CCNC(=O)CCSc1nc(-c2ccco2)cc(C(F)(F)F)n1	Exocytosis inh 64 | Exocytosis CP01 inactive
O=C(CCCc1c[nH]c2ccccc12)NCCc1c[nH]c2ccccc12	Exocytosis inh 80 | Exocytosis CP01 inactive
CN(C)S(=O)(=O)Oc1ccsc1C(=O)Nc1ccc(Cl)c(Cl)c1	none
COc1ccccc1N(C)S(=O)(=O)c1ccc(Cl)c(C(=O)OCc2c(C)noc2C)c1	Exocytosis inh 76 | Exocytosis CP01 inactive
CCn1c2ccccc2c2cc(NC(=O)CSc3nnc(-c4ccccc4)o3)ccc21	Exocytosis inh 87 | Exocytosis CP01 inactive
Cc1ccc(S(=O)(=O)CCC(=O)N(CCCN2CCOCC2)c2nc3ccccc3s2)cc1	Exocytosis inh 65 | Exocytosis CP01 inactive
COc1cc2c(cc1OC)CN(c1ccc([N+](=O)[O-])cc1Cl)CC2	Exocytosis inh 70 | Exocytosis CP01 inactive
Nc1ccn([C@@H]2O[C@H](CNCc3cc(Br)ccc3OCc3ccccc3)[C@@H](O)[C@H]2O)c(=O)n1	none
NC(CCc1ccccc1)c1csc(NC(=O)Nc2cccc(Cl)c2)n1 (centres undefined)	Exocytosis inh 57 | Exocytosis CP01 inactive
CC1CCN(C(=O)Cn2nnc(-c3ccccc3)n2)CC1	Exocytosis inh 58 | Exocytosis CP01 inactive
COc1ccccc1NC(=O)c1ccc(C(=O)c2ccccc2)o1	Exocytosis inh 86 | Exocytosis CP01 inactive
CCN(CC)c1nc(C)nc2c1cnn2CCc1ccccc1	Exocytosis inh 71 | Exocytosis CP01 inactive
CC(C)C(NS(=O)(=O)c1cccc(C(F)(F)F)c1)C(=O)N1CCc2ccccc2C1 (centres undefined)	Exocytosis inh 76 | Exocytosis CP01 inactive
COc1cc(CN(C)CC2CCCN(CCc3ccccc3F)C2)cc(Cl)c1OC (centres undefined)	Exocytosis inh 56 | Exocytosis CP01 inactive
CCc1cccc(OCC(=O)Nc2cc(S(=O)(=O)N3CCOCC3)ccc2N2CCCC2)c1	none
CCc1cc2ccc(C)cc2nc1SCC(=O)NC1CCCC1	Exocytosis inh 82 | Exocytosis CP01 inactive
COc1cccc(-c2nnc3n2N=C(c2cc(OC)ccc2OC)CS3)c1	none
CCOc1ccccc1NC(=O)C1CCN(C(=O)c2cccs2)CC1	none
COc1ccccc1-n1c(CCC(=O)O)ccc1-c1ccccc1	none
O=C(Nc1ccc2nn(-c3ccccc3)nc2c1)c1ccc2c(c1)OCCO2	none
Cc1ccc2cccc(OCC(=O)N3CC(C)CC(C)C3)c2n1 (centres undefined)	none
C#CCNC(=O)C1=C[C@@H](c2coc3ccccc3c2=O)C[C@@H](OCc2ccc(CO)cc2)O1	Exocytosis inh 88 | Exocytosis CP01 inactive
CCc1nc2c(OCCOc3ccc(F)cc3)cccn2c1N(C)C(=O)c1ccco1	none
CC(C)n1nccc1N(Cc1ccc(Br)cc1)S(=O)(=O)c1ccccc1	Exocytosis inh 90 | Exocytosis CP01 inactive
COc1cccc(CNCCc2c[nH]c3ccccc23)c1OCc1ccccc1	Exocytosis inh 65 | Exocytosis CP01 inactive
CNC(=O)c1cccc(NC(=O)c2ccccc2OCc2ccccc2)c1	Exocytosis inh 63 | Exocytosis CP01 inactive
CC1=C(C(=O)N2CCOCC2)CC(CC(=O)NCc2cccs2)C(=O)N1Cc1ccc(F)cc1 (centres undefined)	none
COc1ccccc1Cc1nc2ccccc2n1S(=O)(=O)c1ccc(Cl)cc1	none
CC(=O)c1ccc(-c2cc([C@H]3[C@H]4C=CC[C@@H](C)[C@@H]4C(=O)N3Cc3ccccc3)ccc2F)cc1	Exocytosis inh 58 | Exocytosis CP01 inactive
O=C(CC1Nc2cccc3cccc(c23)NC1=O)Nc1ccc(F)cc1 (centres undefined)	none
CCOc1cc(N2CCOCC2)c(OCC)cc1NC(=O)COC(=O)CCOc1ccc(C(C)(C)C)cc1	none
Cc1ccc(CSc2nnc(-c3ccc(NS(=O)(=O)c4ccccc4)cc3)o2)cc1	none
CC(C)(C)c1nn(-c2ccccc2)c2nc(Cl)c(C=O)cc12	none
C#Cc1ccc([C@H]2C=C(C(=O)OCC=C)O[C@@H](OCC)[C@@H]2CCCO)cc1	Exocytosis inh 78 | Exocytosis CP01 inactive
N#Cc1ccc(CN(c2ccncc2)S(=O)(=O)c2ccccc2)cc1	none
COc1ccc(S(=O)(=O)Nc2ccc(-n3cnnn3)cc2)cc1Br	none
C[C@H]1COc2cc(N3CCC[C@@H]3CO)ccc2S(=O)(=O)N1	none (no result: MC4R barr agon, MC4R antag cAMP)
COCC(=O)N(C)CC1CCCN(CCc2ccccc2OC)C1 (centres undefined)	none
CC(C)(O)C(=O)NNC(=S)Nc1cccc(C(F)(F)F)c1	none
